A selection: hits, their analogues and other compounds. The true share with any hit is near 6%.
PostGolgi ctrl – growth of the yeast control strain, post-Golgi counter-screen; efflux-deficient yeast background strain, growth absorbance A615, 16 h; inhibition, % at 10 µM; 98,000 compounds, 5% hits; AID 738
tolC growth inh – growth inhibitors of E. coli BW25113 tolC mutant | OD615 | growth inhibition, % at 10 µM (by protocol) | 65,000 compounds, 2.2% hits;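 active = growth inhibition at or above a cutoff equal to the mean over every tested compound plus 3 SD, cut at about 60% in these data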;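 note: growth measured after 20 h incubation at 37 °C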
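Signal: optical density read at 615 nm; Assay system: E. coli ΔtolC::kan strain BW25113; Times: 20 h incubation with compound, 37 °C; Dosing: 10 µM final, single dose.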
E coli WT exp – growth inhibitors of E. coli BW25113 wild type. OD600 absorbance. growth inhibition, % at 100 µM. 98,000 compounds, 0.15% hits;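 active = growth inhibition above about 50% at one test dose, limit read from the data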;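 note: growth measured after 20 h incubation at 37 °C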
EphB4 antag – EphB4-ephrin-B2 interaction antagonism | P54760 | EphB4 LBD / TNYL-RAW-Alexa532 peptide, fluorescence polarization | inhibition, % at 7 µM | 97,000 compounds, 0.15% hits | AID 720;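 active = inhibition above the screen-wide mean inhibition plus 3 SD, cut at about 15% in these data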;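 note: 0% = DMSO wells and 100% = excess unlabeled TNYL-RAW peptide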
PostGolgi yeast – growth inhibition of a yeast mutant, post-Golgi transport screen. AID 739. inhibition, % at 10 µM. 98,000 compounds, 0.9% hits. post-Golgi transport phenotypic cell assay;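 note: yeast cells grown in 1536-well plates; yeast grown about 18 h at 30C before absorbance read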
* marks the source's active call; other numbers are inactive results; / = no result shown. Cut-off read from the data, not from the text of the source, unless noted: active = inhibition above about 30%; inactive = the rest.

SMILES	PostGolgi ctrl	tolC growth inh	E coli WT exp	EphB4 antag	PostGolgi yeast
COc1cc(C2CC(=O)c3c([nH]c(C(=O)OCCOC(C)C)c3C)C2)cc(OC)c1OC (centres undefined)	16	15	2	0	-1
CCCCCCc1nnc(N)s1	3	/	11	-3	-3
CCOc1cc(S(=O)(=O)N2CCC(Cc3ccccc3)CC2)c(OCC)cc1-n1cnnn1	10	-1	-13	/	3
CCOC(=O)/C=C(\C)Sc1cc(=O)oc2ccccc12	33*	16	7	-6	8
OC(Cn1cncn1)(c1ccccc1)c1ccccc1	91*	/	4	5	103*
CCOC(=O)C1CCCN(C(=O)Cn2nc(CC)n3c(cc4sccc43)c2=O)C1 (centres undefined)	53*	4	5	0	-4
Cc1ccc(Cn2c(=O)c3c(nc4n3CCCN4Cc3ccccc3)n(C)c2=O)cc1	39*	-10	0	4	6
CCC(c1nnnn1Cc1ccco1)N1CCN(c2cc(Cl)ccc2C)CC1 (centres undefined)	56*	43	-10	-2	4
O=C1C2C(c3ccccc3)C=CC(c3ccccc3)C2C(=O)N1c1ccncc1 (centres undefined)	34*	/	3	-2	-5
O=C(C(c1ccccc1)c1ccccc1)N1CCN(Cc2ccc(Br)cc2)CC1	51*	/	-7	1	9
O=C(CCSc1ccc(Cl)cc1)N1CCN(c2ncccn2)CC1	6	16	-2	1	14
CCOC(=O)c1sc(NC(=O)c2ccc(Cl)s2)cc1C	6	20	-5	0	-6
O=C(c1ccccc1)N1CCCCC(S(=O)(=O)c2ccc3ccccc3c2)C1=O (centres undefined)	30	/	-23	2	-13
Cc1ccc(Cl)cc1N1CCN(C(=O)C2CCN(S(=O)(=O)c3cccnc3)CC2)CC1	13	17	-1	0	-6
CC(C)Sc1nc2c(c(=O)[nH]c(=O)n2C)n1CCc1ccccc1	31*	5	-21	/	-1
Cc1ccc2cc(C#N)c(NCCNC(=O)C3CC3)nc2c1C	17	2	-5	-2	8
COc1ccccc1C(=O)NCCN1CCN(C(=O)c2ccccc2OC)CC1	5	-1	3	9	-1
CCn1nc(NS(=O)(=O)c2ccccc2)c2cc3cccc(C)c3nc21	2	31	-1	3	5
COc1ccc(-c2nc(C#N)c(N3CCCCCC3)o2)cc1OC	34*	55	-4	7	13
CC12CCC(C(=O)Nc3cc(Cl)ccc3Cl)(C/C1=N\O)C2(C)C (centres undefined)	1	/	5	-1	-7
CCCCN=c1scc(-c2ccc3c(c2)NC(=O)CO3)n1N=C1CCCC1	65*	/	22	-4	3
CCCn1c(SCC(=O)Nc2nccs2)nnc1-c1cccnc1	3	-2	2	-1	8
CCc1cc(C(=O)NNC(=S)NCC2CCCO2)cs1 (centres undefined)	30*	/	-2	2	-12
Cn1nc(C(F)(F)F)c2cc(NC(=O)OCc3ccc(F)cc3)sc21	18	/	10	-2	-4
N#CC1=C(N)Oc2c(oc(CO)cc2=O)C1c1ccsc1 (centres undefined)	3	-15	4	0	-3
SMILES	PostGolgi ctrl	tolC growth inh	E coli WT exp	EphB4 antag	PostGolgi yeast
COc1cc(-c2nnc(-c3ccco3)o2)ccc1OCc1ccccc1	25	96*	-12	/	5
O=C(N/N=C/c1ccc2c(c1)OCO2)C1COc2ccccc2O1 (centres undefined)	3	/	-9	-10	-1
Cc1[nH]nc2c1/C(=N\O)CC(C)(C)C2	39*	-6	8	5	-2
c1ccc(Nc2nc(-c3cccnc3)cs2)nc1	4	-24	-2	-7	-1
O=S(=O)(NCc1cn2ccsc2n1)c1ccc2c(c1)OCCO2	4	3	-2	3	1
CCOc1ccccc1NC(=O)C1=C(C)NC(=O)NC1c1cccc(OC)c1OC (centres undefined)	17	-2	1	1	-5
O=C(CSc1nc2sc3c(c2c(=O)n1-c1ccccc1)CCCC3)NCc1ccco1	32*	-6	-6	-4	-1
Cc1ccc(C)c(/C(O)=C2\C(=O)C(=O)N(Cc3cccnc3)C2c2cccnc2)c1 (centres undefined)	11	-6	-4	-9	2
CC1CCN(CCCNC(=O)c2ccc(CSCc3cccc(Cl)c3)o2)CC1	2	/	5	2	5
Cc1cc(OCCCC(=O)N2CCCCC2)cc(C)c1Cl	9	63*	0	3	-4
COc1ccc(OC)c(S(=O)(=O)N2CCN(c3c(C)cccc3C)CC2)c1	29	65*	-8	1	-2
Cc1cc(C)cc(N(C(C)C(=O)NCCC2=CCCCC2)S(C)(=O)=O)c1 (centres undefined)	14	/	-1	4	-8
CCOCCCNC(=O)C(c1ccc(Cl)cc1)N1CCN(c2ccccc2)CC1 (centres undefined)	31*	3	-5	/	5
O=C1OCC2=C1C(c1ccc(F)cc1)Sc1ccccc1N2 (centres undefined)	-7	/	1	-4	94*
Cc1cc(C)c(C)c(S(=O)(=O)NCc2ccc(C(=O)N3CCCCC3)cc2)c1C	/	/	/	-5	/
CC1CC(C)CN(c2ncc3c(n2)CC(c2ccccc2Cl)CC3=O)C1 (centres undefined)	31*	16	-11	-4	-4
CCOc1cccc(NC(=O)C2CC(=O)N(C)C(=Nc3cccc(F)c3)S2)c1 (centres undefined)	16	88*	-2	-2	-2
Fc1ccc(-c2nc3nc4ccccc4nc3n2Cc2ccco2)cc1	32*	5	-14	-11	5
O=C(NNC(=S)NC(=O)C12CC3CC(CC(C3)C1)C2)c1ccncc1	48*	/	5	-2	42*
COc1cc(CC(=O)NCc2ccccn2)cc(OC)c1OC	9	/	-1	-1	-11
CCC(CC)NC(=O)c1cc2c(C)nn(Cc3ccccc3Cl)c2s1	38*	/	-4	0	0
Cc1cc(C)c(C)c(OCc2nc(-c3cccnc3)no2)c1	0	7	5	-2	-6
COc1ccc(-c2nc3n(n2)C(=O)CC(c2ccco2)S3)cc1 (centres undefined)	41*	12	-6	/	4
CC(=O)Cn1c(N2CCC(Cc3ccccc3)CC2)nc2c1c(=O)[nH]c(=O)n2C	10	7	-1	6	-2
CCOC(=O)c1cnc2ccc(OCC)cc2c1N1CCN(c2ccccc2OC)CC1	59*	/	-17	-3	0
SMILES	PostGolgi ctrl	tolC growth inh	E coli WT exp	EphB4 antag	PostGolgi yeast
CCOC(=O)c1cnc2nc[nH]n2c1=O	/	-6	/	/	/
CCOC(=O)CC(=O)CSc1nc2ccccc2c(=O)n1-c1ccc(C(=O)NCCOC)cc1	1	/	-10	-5	-6
CC1CCN(C(=O)CSc2nnc(-c3cc4ccccc4cc3O)n2Cc2ccco2)CC1	39*	26	-2	1	0
COc1ccc(C2C(C(=O)N3CCCC3)CC(=O)N2c2ccc(OC)cc2)cc1 (centres undefined)	38*	-5	2	/	0
Cc1ccc(-n2c(C)cc(C(=O)CSc3nnnn3C)c2C)cc1	11	24	-9	-2	-8
CCCCC(c1nnnn1Cc1ccco1)N1CCN(c2nc3ccccc3s2)CC1 (centres undefined)	46*	39	-5	-2	94*
CC(C)(C)c1ccc(NC(=O)COc2ccc(-n3ccnc3)cc2)cc1	58*	/	9	-6	73*
Cc1cc(C)n2nc(-c3sccc3-n3cccc3)cc2n1	35*	/	0	5	-10
O=C(CCC(=O)OCC(=O)c1ccc(-c2ccccc2)cc1)Nc1cccc2cccnc12	3	/	-19	-8	-1
CONC(=O)C1CCN(C(=O)OCc2ccccc2)CC1	3	/	2	-5	19
